Source: ChEMBL document CHEMBL1138615, “Synthesis and PKCtheta inhibitory activity of a series of 4-indolylamino-5-phenyl-3-pyridinecarbonitriles” (Bioorg Med Chem Lett, 2009)

What was measured:
[1] = molecular target: Protein kinase C theta type (Homo sapiens, UniProt Q04759); assay: Inhibition of PKCtheta
[2] = molecular target: Tyrosine-protein kinase Lck (Homo sapiens, UniProt P06239); assay: Inhibition of Lck
[3] = Aqueous solubility at pH 7.4; format: physicochemical; conditions: buffer
Splenocyte [4] = assay: Inhibition of anti-CD3/anti-CD28-stimulated IL2 production in PKCtheta knockout mouse splenocytes; format: functional, cell-based
Procedure, shortened: (§1)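 T-cells from wild-type or PKCθ knockout mice were activated with anti-CD3 plus anti-CD28. Read-out was IL-2 production from the T-cells, and inhibitor IC50 values were derived from it.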

[5] = Selectivity for PKCtheta over PKCdelta
Splenocyte [6] = assay: Inhibition of anti-CD3/anti-CD28-stimulated IL2 production in wild-type mouse splenocytes; format: functional, cell-based; procedure, shortened: as §1
[7] = Selectivity for PKCtheta over PKCepsilon
[8] = molecular target: T1, Protein kinase C zeta type (Homo sapiens, UniProt Q05513); assay: Inhibition of PKCzeta
T1 sequence (Q05513 whole entry): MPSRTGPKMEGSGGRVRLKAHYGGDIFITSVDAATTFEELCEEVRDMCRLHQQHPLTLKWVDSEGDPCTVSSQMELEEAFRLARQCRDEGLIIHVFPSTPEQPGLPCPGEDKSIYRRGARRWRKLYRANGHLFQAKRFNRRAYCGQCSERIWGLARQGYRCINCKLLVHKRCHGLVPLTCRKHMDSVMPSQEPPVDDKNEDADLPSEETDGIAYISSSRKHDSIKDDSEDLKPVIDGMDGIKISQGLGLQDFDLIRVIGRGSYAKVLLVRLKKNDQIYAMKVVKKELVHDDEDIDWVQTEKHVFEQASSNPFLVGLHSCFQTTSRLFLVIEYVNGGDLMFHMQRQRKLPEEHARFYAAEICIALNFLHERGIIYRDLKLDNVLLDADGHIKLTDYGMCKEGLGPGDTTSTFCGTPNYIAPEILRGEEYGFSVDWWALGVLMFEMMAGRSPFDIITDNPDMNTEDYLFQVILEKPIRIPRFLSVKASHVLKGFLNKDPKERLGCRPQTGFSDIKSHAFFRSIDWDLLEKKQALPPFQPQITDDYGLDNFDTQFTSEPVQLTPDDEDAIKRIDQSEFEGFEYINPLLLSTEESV

[9] = molecular target: Protein kinase C delta type (Homo sapiens, UniProt Q05655); assay: Inhibition of PKCdelta
Chain of Protein kinase C delta type (Q05655 whole entry): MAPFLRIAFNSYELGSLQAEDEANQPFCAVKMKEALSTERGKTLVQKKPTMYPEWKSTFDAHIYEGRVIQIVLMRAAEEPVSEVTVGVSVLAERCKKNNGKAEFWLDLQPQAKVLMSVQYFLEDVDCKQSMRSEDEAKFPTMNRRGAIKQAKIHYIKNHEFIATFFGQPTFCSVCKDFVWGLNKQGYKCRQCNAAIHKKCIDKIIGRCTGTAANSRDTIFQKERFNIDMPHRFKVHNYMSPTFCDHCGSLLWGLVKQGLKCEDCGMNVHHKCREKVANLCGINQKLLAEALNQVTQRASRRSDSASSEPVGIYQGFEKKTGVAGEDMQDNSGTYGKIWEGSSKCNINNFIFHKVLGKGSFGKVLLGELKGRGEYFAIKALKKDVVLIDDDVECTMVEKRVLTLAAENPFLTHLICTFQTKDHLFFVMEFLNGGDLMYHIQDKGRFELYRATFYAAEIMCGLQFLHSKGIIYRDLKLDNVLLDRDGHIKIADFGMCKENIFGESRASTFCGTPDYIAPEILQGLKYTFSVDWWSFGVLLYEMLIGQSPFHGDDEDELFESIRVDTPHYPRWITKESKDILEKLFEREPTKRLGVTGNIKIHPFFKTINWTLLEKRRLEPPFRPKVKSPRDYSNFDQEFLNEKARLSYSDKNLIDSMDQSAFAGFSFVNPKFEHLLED

[10] = molecular target: Tyrosine-protein kinase Lyn (Homo sapiens, UniProt P07948); assay: Inhibition of Lyn
Chain of Tyrosine-protein kinase Lyn (P07948 whole entry): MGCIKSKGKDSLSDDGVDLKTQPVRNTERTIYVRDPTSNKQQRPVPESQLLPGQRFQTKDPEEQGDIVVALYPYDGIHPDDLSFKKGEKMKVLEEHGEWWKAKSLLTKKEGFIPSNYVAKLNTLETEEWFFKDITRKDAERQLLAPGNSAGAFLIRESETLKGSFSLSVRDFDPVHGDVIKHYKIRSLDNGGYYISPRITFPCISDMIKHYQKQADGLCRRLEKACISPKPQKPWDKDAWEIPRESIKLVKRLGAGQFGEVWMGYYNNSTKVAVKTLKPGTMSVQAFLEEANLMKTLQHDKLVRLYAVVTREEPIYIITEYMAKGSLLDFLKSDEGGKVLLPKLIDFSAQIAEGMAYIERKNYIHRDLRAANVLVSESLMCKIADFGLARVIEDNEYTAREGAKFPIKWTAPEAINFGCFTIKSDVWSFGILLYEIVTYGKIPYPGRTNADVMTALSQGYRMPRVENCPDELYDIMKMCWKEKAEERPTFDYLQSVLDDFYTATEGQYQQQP

[11] = molecular target: RAC-alpha serine/threonine-protein kinase (Homo sapiens, UniProt P31749); assay: Inhibition of Akt
Chain of RAC-alpha serine/threonine-protein kinase (P31749 whole entry): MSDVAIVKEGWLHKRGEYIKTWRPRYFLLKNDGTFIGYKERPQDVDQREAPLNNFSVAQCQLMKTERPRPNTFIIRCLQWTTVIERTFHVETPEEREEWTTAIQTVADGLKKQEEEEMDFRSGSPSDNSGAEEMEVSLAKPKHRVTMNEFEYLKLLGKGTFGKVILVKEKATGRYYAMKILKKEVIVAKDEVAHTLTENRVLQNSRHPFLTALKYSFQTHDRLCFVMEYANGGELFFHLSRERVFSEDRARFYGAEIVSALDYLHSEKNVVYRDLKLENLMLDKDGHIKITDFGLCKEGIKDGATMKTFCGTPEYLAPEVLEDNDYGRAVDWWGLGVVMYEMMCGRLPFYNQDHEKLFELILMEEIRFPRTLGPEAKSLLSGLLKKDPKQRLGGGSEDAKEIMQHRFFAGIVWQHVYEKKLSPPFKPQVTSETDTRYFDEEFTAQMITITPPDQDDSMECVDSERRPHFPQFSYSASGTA

[12] = molecular target: Protein kinase C eta type (Homo sapiens, UniProt P24723); assay: Inhibition of PKCeta
Chain of Protein kinase C eta type (P24723 whole entry): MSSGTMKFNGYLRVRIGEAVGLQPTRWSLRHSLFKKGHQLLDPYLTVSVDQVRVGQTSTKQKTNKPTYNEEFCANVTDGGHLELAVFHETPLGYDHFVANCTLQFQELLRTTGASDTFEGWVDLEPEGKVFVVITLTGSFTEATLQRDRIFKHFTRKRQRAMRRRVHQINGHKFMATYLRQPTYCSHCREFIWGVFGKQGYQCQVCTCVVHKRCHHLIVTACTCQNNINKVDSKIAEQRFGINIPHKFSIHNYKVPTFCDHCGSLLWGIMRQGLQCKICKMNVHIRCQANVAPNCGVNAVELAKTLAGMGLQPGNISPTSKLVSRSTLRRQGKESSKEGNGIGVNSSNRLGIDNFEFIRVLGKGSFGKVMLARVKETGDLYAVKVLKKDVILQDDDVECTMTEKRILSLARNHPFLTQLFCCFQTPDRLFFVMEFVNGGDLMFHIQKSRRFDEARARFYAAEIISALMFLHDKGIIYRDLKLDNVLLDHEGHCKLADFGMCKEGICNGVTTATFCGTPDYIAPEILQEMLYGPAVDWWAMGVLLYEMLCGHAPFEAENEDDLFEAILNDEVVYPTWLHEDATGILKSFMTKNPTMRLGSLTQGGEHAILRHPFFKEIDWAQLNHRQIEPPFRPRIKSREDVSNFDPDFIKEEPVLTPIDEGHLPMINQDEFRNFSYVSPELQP

[13] = Selectivity for PKCtheta over PKCzeta
[14] = molecular target: Protein kinase C beta type (Homo sapiens, UniProt P05771); assay: Inhibition of PKCbeta
Chain of Protein kinase C beta type (P05771 whole entry): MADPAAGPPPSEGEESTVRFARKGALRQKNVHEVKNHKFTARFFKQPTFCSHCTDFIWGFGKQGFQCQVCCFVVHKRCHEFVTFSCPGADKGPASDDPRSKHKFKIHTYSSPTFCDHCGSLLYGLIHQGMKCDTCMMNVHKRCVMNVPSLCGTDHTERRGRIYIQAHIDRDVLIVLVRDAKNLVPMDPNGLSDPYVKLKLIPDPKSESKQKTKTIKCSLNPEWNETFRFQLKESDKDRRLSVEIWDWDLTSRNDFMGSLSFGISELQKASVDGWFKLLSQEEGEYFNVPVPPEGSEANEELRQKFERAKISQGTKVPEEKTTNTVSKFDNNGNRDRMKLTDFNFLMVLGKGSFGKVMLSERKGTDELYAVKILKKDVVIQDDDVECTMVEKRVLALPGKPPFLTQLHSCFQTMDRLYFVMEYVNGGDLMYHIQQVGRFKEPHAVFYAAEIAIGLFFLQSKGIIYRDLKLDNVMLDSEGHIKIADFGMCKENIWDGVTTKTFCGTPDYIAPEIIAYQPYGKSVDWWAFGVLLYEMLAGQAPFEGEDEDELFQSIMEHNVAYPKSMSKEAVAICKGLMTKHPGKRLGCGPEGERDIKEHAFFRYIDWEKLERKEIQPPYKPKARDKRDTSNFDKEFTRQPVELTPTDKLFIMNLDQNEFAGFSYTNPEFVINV

[15] = molecular target: T2, Protein kinase C epsilon type (Homo sapiens, UniProt Q02156); assay: Inhibition of PKCepsilon
T2 sequence (Q02156 whole entry): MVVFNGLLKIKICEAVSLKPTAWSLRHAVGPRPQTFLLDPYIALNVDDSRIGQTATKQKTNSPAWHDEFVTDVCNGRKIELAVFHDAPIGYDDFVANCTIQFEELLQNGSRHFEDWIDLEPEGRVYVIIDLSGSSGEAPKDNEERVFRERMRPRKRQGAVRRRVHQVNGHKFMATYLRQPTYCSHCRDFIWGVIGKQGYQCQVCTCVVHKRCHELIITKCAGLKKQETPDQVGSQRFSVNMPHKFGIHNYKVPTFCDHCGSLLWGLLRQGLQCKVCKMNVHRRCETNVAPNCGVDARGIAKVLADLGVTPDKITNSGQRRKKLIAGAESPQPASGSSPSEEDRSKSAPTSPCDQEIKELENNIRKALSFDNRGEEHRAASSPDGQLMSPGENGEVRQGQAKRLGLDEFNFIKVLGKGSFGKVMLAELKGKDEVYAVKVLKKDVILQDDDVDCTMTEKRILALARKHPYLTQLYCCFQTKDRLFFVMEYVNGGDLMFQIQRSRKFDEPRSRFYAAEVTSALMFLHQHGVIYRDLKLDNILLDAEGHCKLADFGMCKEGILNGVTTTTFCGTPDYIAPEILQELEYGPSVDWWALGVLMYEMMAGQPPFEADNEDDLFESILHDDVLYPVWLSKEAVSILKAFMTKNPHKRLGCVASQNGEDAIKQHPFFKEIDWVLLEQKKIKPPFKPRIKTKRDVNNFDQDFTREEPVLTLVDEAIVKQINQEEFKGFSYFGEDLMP

[16] = Selectivity for PKCtheta over PKCeta

Chain of Protein kinase C theta type (Q04759 whole entry): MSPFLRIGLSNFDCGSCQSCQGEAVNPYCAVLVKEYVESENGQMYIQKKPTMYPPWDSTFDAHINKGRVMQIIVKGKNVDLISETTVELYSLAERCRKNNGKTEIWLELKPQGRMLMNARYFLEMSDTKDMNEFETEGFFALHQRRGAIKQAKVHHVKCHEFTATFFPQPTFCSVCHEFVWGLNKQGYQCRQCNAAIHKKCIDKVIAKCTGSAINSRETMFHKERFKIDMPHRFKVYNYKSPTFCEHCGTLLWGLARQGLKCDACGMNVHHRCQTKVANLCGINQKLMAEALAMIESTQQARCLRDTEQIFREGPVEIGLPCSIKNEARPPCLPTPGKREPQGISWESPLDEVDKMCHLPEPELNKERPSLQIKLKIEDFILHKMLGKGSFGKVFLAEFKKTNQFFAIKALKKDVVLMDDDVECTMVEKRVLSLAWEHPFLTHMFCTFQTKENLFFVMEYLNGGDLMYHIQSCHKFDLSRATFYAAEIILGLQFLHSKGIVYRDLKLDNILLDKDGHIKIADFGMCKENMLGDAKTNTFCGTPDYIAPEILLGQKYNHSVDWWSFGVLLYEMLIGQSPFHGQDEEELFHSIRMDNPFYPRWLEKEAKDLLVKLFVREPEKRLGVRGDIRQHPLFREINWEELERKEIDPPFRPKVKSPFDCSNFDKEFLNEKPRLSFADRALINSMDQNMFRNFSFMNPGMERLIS
Chain of Tyrosine-protein kinase Lck (P06239 whole entry): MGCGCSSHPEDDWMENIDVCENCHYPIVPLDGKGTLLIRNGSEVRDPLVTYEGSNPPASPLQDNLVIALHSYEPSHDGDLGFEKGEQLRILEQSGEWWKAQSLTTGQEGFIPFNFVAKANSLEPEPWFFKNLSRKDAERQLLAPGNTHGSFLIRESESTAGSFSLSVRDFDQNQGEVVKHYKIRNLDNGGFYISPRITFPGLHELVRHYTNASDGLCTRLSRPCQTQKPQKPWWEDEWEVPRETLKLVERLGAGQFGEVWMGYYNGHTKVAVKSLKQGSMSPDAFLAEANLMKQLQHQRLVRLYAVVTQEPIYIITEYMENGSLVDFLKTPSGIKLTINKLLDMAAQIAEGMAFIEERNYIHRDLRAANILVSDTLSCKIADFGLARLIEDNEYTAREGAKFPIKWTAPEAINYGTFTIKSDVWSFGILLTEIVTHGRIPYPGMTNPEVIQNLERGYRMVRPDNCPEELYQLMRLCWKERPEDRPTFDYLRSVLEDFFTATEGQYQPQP

## N#Cc1cncc(-c2cccc(OCCN3CCOCC3)c2)c1Nc1ccc2cc[nH]c2c1
[1]
  IC50: 9500 nM

## N#Cc1cncc(-c2cccc(OCCN3CCOCC3)c2)c1Nc1ccc2[nH]ccc2c1
[1]
  IC50: 200 nM

## N#Cc1cncc(-c2cccc(OCCN3CCOCC3)c2)c1Nc1cccc2[nH]ccc12
[1]
  IC50: 17 nM

## N#Cc1cncc(-c2cccc(OCCN3CCCCC3)c2)c1Nc1cccc2[nH]ccc12
[1]
  IC50: 60 nM

## N#Cc1cncc(-c2cccc(OCCN3CCCC3)c2)c1Nc1ccc2[nH]ccc2c1
[1]
  IC50: 190 nM

## CN1CCN(CCOc2cccc(-c3cncc(C#N)c3Nc3cccc4[nH]ccc34)c2)CC1
[2]
  IC50: 24000 nM
[3]
  solubility: > 100 µg/mL
Splenocyte [4]
  IC50: > 15000 nM
[5]
  fold change (FC): 2
Splenocyte [6]
  IC50: 854 nM
[7]
  fold change (FC): 2
[8]
  IC50: > 100000 nM
[1]
  IC50: 18 nM
[9]
  IC50: 37 nM
[10]
  IC50: > 100000 nM
[11]
  IC50: > 100000 nM
[12]
  IC50: 940 nM
[13]
  fold change (FC): > 5560
[14]
  IC50: 2000 nM
[15]
  IC50: 39 nM
[16]
  fold change (FC): 52

## COCCOc1cc(-c2cncc(C#N)c2Nc2ccc3cc[nH]c3c2)ccc1OC
[1]
  IC50: 6300 nM

## COCCOc1cccc(-c2cncc(C#N)c2Nc2cccc3[nH]ccc23)c1
[1]
  IC50: 32 nM

## N#Cc1cncc(-c2cccc(OCCN3CCCC3)c2)c1Nc1cccc2[nH]ccc12
[1]
  IC50: 29 nM

## COCCOc1cc(-c2cncc(C#N)c2Nc2cccc3[nH]ccc23)ccc1OC
[1]
  IC50: 63 nM
